Measurements taken from article PMC3786212 (Structure (London, England : 1993), 2012).

T1: DCNL5^P (DCNL5 PONY domain) (Homo sapiens, UniProt Q9BTE7)
T1 sequence (Q9BTE7 46-232 limits assumed): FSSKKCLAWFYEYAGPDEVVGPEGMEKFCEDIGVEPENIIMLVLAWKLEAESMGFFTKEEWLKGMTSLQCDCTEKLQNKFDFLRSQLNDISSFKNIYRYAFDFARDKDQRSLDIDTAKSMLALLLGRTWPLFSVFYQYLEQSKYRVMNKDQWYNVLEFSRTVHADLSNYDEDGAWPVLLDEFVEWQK

T2: DCNL4^P (DCNL4 PONY domain) (Homo sapiens, UniProt Q92564)
T2 sequence (Q92564 101-287 limits assumed): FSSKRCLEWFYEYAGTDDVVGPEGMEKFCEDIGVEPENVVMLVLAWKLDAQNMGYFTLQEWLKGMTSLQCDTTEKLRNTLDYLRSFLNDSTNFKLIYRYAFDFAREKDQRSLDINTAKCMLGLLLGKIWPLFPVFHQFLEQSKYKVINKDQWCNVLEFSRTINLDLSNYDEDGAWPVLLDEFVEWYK


What was measured:
[1] = molecular target: UBE2F^NAc, N-terminally acetylated UBE2F (human) (UniProt Q969M7); assay: ITC
[2] = molecular target: DCNL2^P (DCNL2 PONY domain) (Homo sapiens, UniProt Q6PH85); assay: ITC binding to DCNL2 PONY domain; settings: full-length UBE2F protein, pH 7.0, 16 °C
In short: (§1)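 Buffer-matched by NAP-5 desalting into 25 mM HEPES, 125 mM NaCl, 1 mM BME, pH 7.0. N-terminally acetylated UBE2F in cell at 100 µM final, 16 °C. PONY domain (1 mM) injected as 2.5 µl, 5 s injections at 3 min intervals. Heats and Kd from fits of integrated data. At least two independent runs; values from one run.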

[3] = molecular target: T1, DCNL5^P (DCNL5 PONY domain); assay: ITC binding to DCNL5 PONY domain; settings: full-length UBE2F protein, pH 7.0, 16 °C
In short: as §1

[4] = molecular target: DCNL1^P (DCNL1 PONY domain) (Homo sapiens, UniProt Q96GG9); assay: ITC binding to DCNL1 PONY domain; settings: full-length UBE2F protein, pH 7.0, 16 °C
In short: as §1

[5] = molecular target: T2, DCNL4^P (DCNL4 PONY domain); assay: ITC binding to DCNL4 PONY domain; settings: full-length UBE2F protein, pH 7.0, 16 °C
In short: as §1

DCNL2^P (DCNL2 PONY domain), sequence (Q6PH85 60-248 limits assumed): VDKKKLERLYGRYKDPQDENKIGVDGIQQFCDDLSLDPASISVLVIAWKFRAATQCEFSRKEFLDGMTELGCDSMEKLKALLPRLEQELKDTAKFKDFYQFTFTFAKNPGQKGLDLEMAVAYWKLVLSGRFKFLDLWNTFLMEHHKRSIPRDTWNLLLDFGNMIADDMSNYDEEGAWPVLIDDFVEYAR
DCNL1^P (DCNL1 PONY domain), sequence (Q96GG9 60-248 limits assumed): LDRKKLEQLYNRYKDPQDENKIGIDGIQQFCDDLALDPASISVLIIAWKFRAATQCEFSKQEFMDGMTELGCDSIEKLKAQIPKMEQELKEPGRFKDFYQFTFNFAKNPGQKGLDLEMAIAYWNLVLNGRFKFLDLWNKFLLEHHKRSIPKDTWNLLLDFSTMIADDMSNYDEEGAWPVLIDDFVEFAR

Row | Molecule | fold decrease in binding against DCNL3^P [1] [fold] | Kd [3] | Kd [5] | further results
1 | DCNL3 PONY domain (DCNL3^P) (from UniProt Q8IWE4 86-304) (domain or fragment) |  |  |  | Kd [1]: 1000 nM
2 | DCNL1 PONY domain (DCNL1^P) (from UniProt Q96GG9 62-259) (domain or fragment) | 5 |  |  | 
3 | UBE2F^NAc: N-terminally acetylated human UBE2F, NEDD8 E2, expressed in insect cells (protein, N-terminal methionine retained and N-terminally acetylated; left off: His tag, C-terminal, state not stated) MLTLASKLKRDDGLKGSRTAATASDSTRRVSVRDKLLVKEVAELEANLPCTCKVHFPDPNKLHCFQLTVTPDEGYYQGGKFQFETEVPDAYNMVPPKVKCLTKIWHPNITETGEICLSLLREHSIDGTGWAPTRTLKDVVWGLNSLFTDLLNFDDPLNIEAAEHHLRDKEDFRNKVDDYIKRYAR |  | too high for us to measure | too high for us to measure | fold decrease in binding relative to DCNL3^P [2]: 5 fold; fold decrease in binding relative to DCNL3^P [4]: 5 fold

The next lines start with results.

Row | fold decrease in binding against DCNL3^P [1] [fold] | Kd [3] | Kd [5] | Molecule | further results
4 | 5 |  |  | DCNL2 PONY domain (DCNL2^P) (from UniProt Q6PH85 62-259) (domain or fragment) | 
5 |  | could not measure binding | could not measure binding | unacetylated UBE2F: UBE2F prepared in E. coli as SUMO fusion, unacetylated N-terminal Met (protein, left off: SUMO, N-terminal, cleaved) MLTLASKLKRDDGLKGSRTAATASDSTRRVSVRDKLLVKEVAELEANLPCTCKVHFPDPNKLHCFQLTVTPDEGYYQGGKFQFETEVPDAYNMVPPKVKCLTKIWHPNITETGEICLSLLREHSIDGTGWAPTRTLKDVVWGLNSLFTDLLNFDDPLNIEAAEHHLRDKEDFRNKVDDYIKRYAR | binding (ITC) [2]: could not measure binding; binding (ITC) [4]: could not measure binding
